Test results taken from ChEMBL document CHEMBL4613269, “2-((4-Arylpiperazin-1-yl)methyl)benzonitrile Derivatives as Orally Available Inhibitors of Hepatitis C Virus with a Novel Mechanism of Action” (J Med Chem, 2020).
pEC50: −log10 of the molar value.

Tests used:
[1] = system: Hepatitis C virus; assay: Antiviral activity against HCV J6/JFH/JC1 infected in human Huh7.5 cells assessed as reduction in viral RNA levels incubated for 72 hrs by qRT-PCR analysis; type: functional, organism-based, Hepacivirus hominis; details: for pEC50: J6/JFH/JC1, Huh7.5, 72 h
Outline: (§1)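 Huh7.5 cells seeded 24 h, then infected with wild-type (or mutant) HCV with compound added at the same time. Incubated 72 h. Intracellular HCV RNA measured by qRT-PCR, 2^-ΔCt method, normalized to GAPDH. Eight-step 1:5 serial dilutions in triplicate; EC50 by Reed & Muench; three independent experiments.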

[2] = Cytotoxicity in human Huh7.5 cells assessed as reduction in cell viability incubated for 96 hrs by MTT assay; type: cell-based
Outline: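 Huh7.5 cells seeded 24 h before compound addition. Viability read by MTT at 96 h. Eight-step 1:5 serial dilutions in triplicate; CC50 by Reed & Muench; three independent experiments.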

[3] = Oral bioavailability in Sprague-Dawley rat 15 mg/kg measured after 0.25 to 72 hrs by LC-MS/MS analysis; type: ADME, organism-based; details: in vivo
[4] = Selectivity index, ratio of CC50 for cytotoxicity in human Huh7.5 cells assessed as reduction in cell viability incubated for 96 hrs by MTT assay to EC50 for antiviral activity against HCV J6/JFH/JC1 infected in human Huh7.5 cells incubated for 72 hrs by In-Cell Western assay; type: toxicity, cell-based; details: read-out: Ratio CC50/EC50
Outline: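 HCVcc (MOI=0.1) infected Huh7.5 cells co-treated with eight-step 1:5 serial dilutions, triplicate wells. After 72 h, fixed, permeabilized, and stained for HCV Core and GAPDH with IR-dye secondaries. Core normalized to GAPDH. CC50 came from MTT at 96 h in uninfected Huh7.5 cells. EC50/CC50 were derived by Reed & Muench, mean ± SD of three independent experiments.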

[5] = system: Hepatitis C virus; assay: Antiviral activity against HCV J6/JFH/JC1 infected in human Huh7.5 cells incubated for 72 hrs by In-Cell Western assay; type: functional, organism-based, Hepacivirus hominis; details: J6/JFH/JC1, Huh7.5, 72 h
Outline: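 Huh7.5 cells infected with HCVcc (MOI 0.1) and treated with compound at the same time for 72 h. Cells fixed with PFA, permeabilized, then stained for HCV Core and GAPDH with IR-dye secondaries. Core signal normalized to GAPDH. Eight-step 1:5 dilutions in triplicate; EC50 by Reed & Muench; mean of three experiments.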

[6] = Selectivity index, ratio of CC50 for cytotoxicity in human Huh7.5 cells assessed as reduction in cell viability incubated for 96 hrs by MTT assay to EC50 antiviral activity against HCV J6/JFH/JC1 infected in human Huh7.5 cells assessed as reduction in viral RNA levels incubated for 72 hrs by qRT-PCR analysis; type: toxicity, cell-based; details: read-out: Ratio CC50/EC50
Outline: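 Selectivity index = CC50/EC50. CC50: Huh7.5 cells seeded at 3×10^4/cm², medium with compound added at 24 h, MTT read at 96 h. EC50: HCVcc-infected Huh7.5 cells treated for 72 h, HCV RNA by qRT-PCR normalised to GAPDH. Serial 1:5 dilutions in eight steps, Reed & Muench calculation, means ± SD of three independent experiments.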

[7] = system: Hepatitis C virus; assay: Antiviral activity against wild type HCV by qRT-PCR analysis based by Reed-Muench method; type: functional, organism-based, Hepacivirus hominis; outline: as §1
[8] = system: Hepatitis C virus; assay: Antiviral activity against HCV expressing NS3 D168V mutant by qRT-PCR analysis based by Reed-Muench method; type: functional, organism-based, Hepacivirus hominis
Outline: (§2)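 Huh7.5 cells seeded at 3×10^4/cm², infected 24 h later with wild-type or mutant HCV stock while compound or solvent was added at the same time. Intracellular HCV RNA measured by qRT-PCR at 72 h, normalised to GAPDH, 2^-ΔCT method. EC50 by Reed & Muench from eight-step 1:5 serial dilutions, triplicate wells.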

[9] = Cytotoxicity in African green monkey Vero E6 cells assessed as reduction in cell viability; type: cell-based, Vero C1008; details: chlorocebus sabaeus
[10] = Selectivity index, ratio of CC50 for cytotoxicity in African green monkey Vero E6 cells to EC50 for Antiviral activity against Zika virus infected in Vero E6 cells; type: toxicity, cell-based, Vero C1008; details: read-out: Ratio CC50/EC50
[11] = system: Hepatitis C virus; assay: Antiviral activity against HCV expressing NS5B S282T mutant by qRT-PCR analysis based by Reed-Muench method; type: functional, organism-based, Hepacivirus hominis; outline: as §2
[12] = Selectivity index, ratio of CC50 for cytotoxicity in African green monkey Vero cells to EC50 for Antiviral activity against Coxsackievirus B3 infected in Vero cells; type: toxicity, cell-based; details: read-out: Ratio CC50/EC50
[13] = system: Coxsackievirus B3; assay: Antiviral activity against Coxsackievirus B3 infected in Vero cells assessed as reduction in virus-induced cytopathic effect incubated for 48 hrs by Reed-Muench method; type: functional, organism-based; details: Enterovirus B
[14] = Cytotoxicity in African green monkey Vero cells assessed as reduction in cell viability; type: cell-based; details: chlorocebus sabaeus

Row | Compound | CC50 at 96 h [2] | selectivity ratio [4] | pEC50 [5] | other results
1 | Cc1ccc(NCc2cc(N3CCN(C)CC3)ccc2C#N)cc1 | 37.4 µM |  |  | pEC50 [1]: 5.79; bioavailability [3]: < 5%
2 | CN(C)CCN(C)c1ccc(C(N)=O)c(CN2CCN(c3ccc(Cl)cc3)CC2)c1 | 15.5 µM | 13 | 5.94 | 
3 | CN1CCN(c2ccc(C#N)c(CN3CCN(c4ccc(Cl)cc4)CC3)c2)CC1 | 16.1 µM | 20 | 6.11 | 
4 | CN(C)CCCN(C)c1ccc(C#N)c(CN2CCN(c3ccc(Cl)cc3)CC2)c1 | 15.6 µM | 36 | 6.37 | 
5 | COc1ccc(NCc2cc(N3CCN(C)CC3)ccc2C#N)cc1 | 48.2 µM |  |  | pEC50 [1]: 5.67
6 | CN(C)CCN(C)c1ccc(C#N)c(CN2CCN(c3ccc(F)cc3)CC2)c1 | 52.1 µM | 70 | 6.13 | 
7 | N#Cc1ccc(NCCN2CCOCC2)cc1CN1CCN(c2ccc(Cl)cc2)CC1 | 76.3 µM | 16 | 5.33 | 
8 | CC(C)CCNc1ccc(C#N)c(CN2CCN(c3ccc(Cl)cc3)CC2)c1 | > 200 µM | > 1 | 3.92 | 
9 | CCC(=O)N(C)CCN(C)c1ccc(C#N)c(CN2CCN(c3ccc(Cl)cc3)CC2)c1 | 40 µM | 5 | 5.14 | 
10 | CN(C)CCNc1ccc(C#N)c(CN2CCN(c3ccc(Cl)cc3)CC2)c1 | 14.8 µM | 15 | 6.02 | 
11 | N#Cc1ccc(N2CCC(N3CCCC3)CC2)cc1CN1CCN(c2ccc(Cl)cc2)CC1 | 13.5 µM | 42 | 6.50 | 
12 | CN(C)CCN(C)c1ccc(C#N)c(CN2CCN(c3ccc(Cl)cc3F)CC2)c1 | 13.2 µM | 64 | 6.69 | 
13 | CN(C)CCN(C)c1ccc(C#N)c(CN2CCN(c3ccc(Cl)cc3[N+](=O)[O-])CC2)c1 | 12.5 µM | 57 | 6.66 | 
14 | CN1CCCN(c2ccc(C#N)c(CN3CCN(c4ccc(Cl)cc4)CC3)c2)CC1 | 12.5 µM | 81 | 6.82 | 
15 | CNCCN(C)c1ccc(C#N)c(CN2CCN(c3ccc(Cl)cc3)CC2)c1 | 15.8 µM | 54 | 6.54 | 
16 | CN(C)CCN(C)c1ccc(C#N)c(CN(C)c2ccc(Cl)cc2)c1 | 15.5 µM | 30.6 | 6.30 | pEC50 [1]: 6.74; bioavailability [3]: < 5%
17 | Cc1ccc(NCc2cc(N3CCCCC3)ccc2C#N)cc1 | 11.4 µM |  |  | pEC50 [1]: < 5.13
18 | CN(C)CCN(C)c1ccc(C#N)c(CN2CCN(c3ccc(Br)cc3)CC2)c1 | 13.3 to 15.6 µM | 128 | 6.98 | Activity ([1]; Hepacivirus hominis): Dose-dependent effect; pEC50 [1]: 7.51; selectivity ratio [6]: 503
19 | COc1ccc(N2CCN(Cc3cc(N(C)CCN(C)C)ccc3C#N)CC2)cc1 | 45.5 µM | 31 | 5.84 | 
20 | N#Cc1ccc(N2CCNC(=O)C2)cc1CN1CCN(c2ccc(Cl)cc2)CC1 | > 200 µM | > 2 | 4.10 | 
21 | CCN1CCCC1CNc1ccc(C#N)c(CN2CCN(c3ccc(Cl)cc3)CC2)c1 (stereo not given) | 7.64 µM | 16 | 6.34 | 
22 | CN1CCN(c2ccc(C#N)c(CNc3ccc(Cl)cc3)c2)CC1 | 18.3 µM |  |  | pEC50 [1]: 6.38
23 | CN(C)CCN(C)c1ccc(C#N)c(CN2CCN(c3ccc(C#N)cc3)CC2)c1 | 9.05 µM | 4 | 5.73 | 
24 | CN(C)CCN(C)c1ccc(C#N)c(CN2CCN(c3ccc([N+](=O)[O-])cc3)CC2)c1 | 12.8 µM | 40 | 6.50 | 

Row | Compound | CC50 at 96 h [2] | selectivity ratio [4] | pEC50 [5] | other results
25 | COc1ccc2c(O[C@@H]3C[C@H]4C(=O)N[C@]5(C(=O)NS(=O)(=O)C6CC6)C[C@H]5/C=C/CCCCN(C)C(=O)[C@@H]4C3)cc(-c3nc(C(C)C)cs3)nc2c1C |  |  |  | pEC50 [7]: 8.04; pEC50 [8]: < 6.00
26 | CN(C)CCN(C)c1ccc(C#N)c(CN2CCN(c3ccccc3)CC2)c1 | 50.2 µM | 55 | 6.04 | 
27 | N#Cc1ccc(NCc2ccccn2)cc1CN1CCN(c2ccc(Cl)cc2)CC1 | > 200 µM | > 14 | 4.86 | 
28 | CN(C)CCN(C)c1cccc(CN2CCN(c3ccc(Cl)cc3)CC2)c1 | 13.6 µM | 14 | 6.03 | 
29 | CN(C)CCN(C)c1ccc(C#N)c(CN2CCNCC2)c1 | > 200 µM | > 5 | 4.46 | 
30 | CN(C)CCN(C)c1ccc(C#N)c(CN2CCN(Cc3ccc(Cl)cc3)CC2)c1 | 15.6 µM | 14 | 5.98 | 
31 | N#Cc1ccc(N2CCNCC2)cc1CN1CCN(c2ccc(Cl)cc2)CC1 | 13.7 µM | 20 | 6.18 | 
32 | Cc1ccc(N2CCN(Cc3cc(N(C)CCN(C)C)ccc3C#N)CC2)cc1 | 36.2 µM | 90 | 6.40 | 
33 | CN(C)CCN(C)c1ccc(C#N)c(CN2CCC(c3ccc(Cl)cc3)CC2)c1 | 3.75 µM | 26 | 6.85 | 
34 | NC(=O)c1ncn([C@@H]2O[C@H](CO)[C@@H](O)[C@H]2O)n1 [RIBAVIRIN] |  |  |  | CC50 [9]: > 200 µM; selectivity ratio [10]: > 6
35 | Cc1ccc(NCc2cc(N3CCOCC3)ccc2C#N)cc1 | 133 µM |  |  | pEC50 [1]: < 4.18
36 | CN(C)CCN(C)c1ccc(C#N)c(CN2CCN(c3ccc(Cl)nc3)CC2)c1 | 52.6 µM | 21 | 5.60 | 
37 | CC1CN(Cc2cc(N(C)CCN(C)C)ccc2C#N)CCN1c1ccc(Cl)cc1 (stereo not given) | 13.7 µM | 42 | 6.49 | 
38 | CC(C)OC(=O)[C@H](C)N[P@](=O)(OC[C@H]1O[C@@H](n2ccc(=O)[nH]c2=O)[C@](C)(F)[C@@H]1O)Oc1ccccc1 [SOFOSBUVIR] | > 200 µM | > 1920 | 6.98 | pEC50 [7]: 7.53; pEC50 [1]: 7.34; selectivity ratio [6]: > 4350; pEC50 [11]: 6.83
39 | CN(C)CCN(C)c1ccc(C#N)c(CN2CCN(c3ccncc3)CC2)c1 | 44.7 µM | 16 | 5.56 | 
40 | Cc1ccc(NCc2cc(N3CCNCC3)ccc2C#N)cc1 | 18.8 µM |  |  | pEC50 [1]: 5.77
41 | CN(C)CCN(C)c1ccc(C#N)c(CN2CCN(c3ccc(Cl)cc3Cl)CC2)c1 | 9.85 µM | 59 | 6.78 | 
42 | CN(C)CCN(C)c1ccc(C#N)cc1CN1CCN(c2ccc(Cl)cc2)CC1 | 14.6 µM | 11 | 5.88 | 
43 | N#Cc1ccc(OCCN2CCCC2)cc1CN1CCN(c2ccc(Cl)cc2)CC1 | 16.6 µM | 20 | 6.09 | 
44 | Cc1cc(CCCOc2c(C)cc(-c3noc(C(F)(F)F)n3)cc2C)on1 [PLECONARIL] |  |  |  | selectivity ratio [12]: > 525; pEC50 [13]: 8.70; CC50 [14]: > 1.05 µM
45 | CN(C)CCN(C)c1ccc(C#N)c(CN2CCN(c3ccc(N)cc3)CC2)c1 | 55.2 µM | 8 | 5.19 | 
46 | Cc1ccc(N(C)Cc2cc(N3CCN(C)CC3)ccc2C#N)cc1 | 82 µM |  |  | pEC50 [1]: 6.05
47 | Cc1cc(Cl)ccc1N1CCN(Cc2cc(N(C)CCN(C)C)ccc2C#N)CC1 | 10.1 µM | 49 | 6.69 | 
48 | CN(C)c1ccc(C#N)c(CN2CCN(c3ccc(Cl)cc3)CC2)c1 | > 200 µM | > 3 | 4.24 | 
